Experimental findings from ChEMBL document CHEMBL3045132, “Synthesis and antiviral activity of novel chiral cyanoacrylate derivatives” (2005) are described below.

Structures are written as SMILES.

One test relates to Echinochloa crus-galli. The test is described as follows: Herbicidal activity against Echinochloa crus-galli (barnyard grass) assessed as inhibition effect at 1500 g/ha sprayed to the stem and leaves after seed germination.
Conditions: not given
The class given is functional. The gist of the method:
(§1)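 Post-emergence: compounds sprayed onto stems and leaves after seed germination; equal amount of water sprayed as control. Aerial tissue fresh weight measured 10 days after treatment; activity expressed as percent inhibition of aerial fresh weight.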
Consider `CCOC(=O)/C(C#N)=C(/Nc1ccc([N+](=O)[O-])cc1)N[C@@H](C)c1ccccc1`, for which the inhibition at 1500 g/ha was found to be 13.3%.
Turning to `CCOC(=O)/C(C#N)=C(/NNC(=O)c1cc(OC)c(OC)c(OC)c1)N[C@H](C)c1ccccc1`, the inhibition at 1500 g/ha worked out at 7.62%.
With `CCOC(=O)/C(C#N)=C(/NNC(=O)c1cc(OC)c(OC)c(OC)c1)N[C@@H](C)c1ccccc1`, the inhibition at 1500 g/ha was 0%.

In a further test the test system is A-431. Nature of the test: Antiproliferative activity against Homo sapiens (human) A431 cells at 5 uM measured after 72 hr by MTT assay. The class given is functional. Particulars: A-431, 72 h. The gist of the method: (§2)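 Cells plated at 3 × 10³/well in F-12 (PC3) or RPMI 1640 (A431) with 10% fetal bovine serum; compounds dissolved in DMSO, diluted in medium, exposed 72 h; vehicle control 0.1% DMSO. MTT cleavage to formazan read at 550 nm. Inhibition rate (%) = (A1 − A2)/A1 × 100, A1 untreated and A2 treated mean optical density; values as mean ± s.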
On the technique in general: Tetrazolium dyes change colour on reduction, which living cells bring about.
The molecule `CCOC(=O)/C(C#N)=C(/Nc1ccc([N+](=O)[O-])cc1)N[C@@H](C)c1ccccc1` showed an inhibition at 5 µM of 18.1%.
On the same count and under the same terms, the result for `CCOC(=O)/C(C#N)=C(/NNC(=O)c1cc(OC)c(OC)c(OC)c1)N[C@H](C)c1ccccc1` reads 25.1%.
`CCOC(=O)/C(C#N)=C(/NNC(=O)c1cc(OC)c(OC)c(OC)c1)N[C@@H](C)c1ccccc1` gave an inhibition at 5 µM of 29.4%.
The same measure, in the same setting: the result for `O=c1[nH]cc(F)c(=O)[nH]1` [FLUOROURACIL] reads 30.7%.

Another test concerns Brassica rapa subsp. oleifera. Nature of the test: Herbicidal activity against Brassica rapa subsp. oleifera assessed as inhibition effect at 1500 g/ha sprayed soil immediately after seed planting. The class given is functional.
Conditions: not given
The gist of the method: (§3)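 Pre-emergence: compounds sprayed onto soil immediately after seed planting; equal amount of water sprayed as control. Aerial tissue fresh weight measured 10 days after treatment; activity expressed as percent inhibition of aerial fresh weight.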
Consider `CCOC(=O)/C(C#N)=C(/Nc1ccc([N+](=O)[O-])cc1)N[C@@H](C)c1ccccc1`, for which the inhibition at 1500 g/ha was determined as 25%.
On to `CCOC(=O)/C(C#N)=C(/NNC(=O)c1cc(OC)c(OC)c(OC)c1)N[C@H](C)c1ccccc1`, for which the inhibition at 1500 g/ha amounted to 0%.
The same measure, in the same setting: in the case of `CCOC(=O)/C(C#N)=C(/NNC(=O)c1cc(OC)c(OC)c(OC)c1)N[C@@H](C)c1ccccc1` it was 0%.

For a further test, the system named is PC-3. Nature of the test: Antiproliferative activity against Homo sapiens (human) PC3 cells at 5 uM measured after 72 hr by MTT assay. Particulars: PC-3, 72 h. The class given is functional. Summed up:
as §2
`CCOC(=O)/C(C#N)=C(/Nc1ccc([N+](=O)[O-])cc1)N[C@@H](C)c1ccccc1` had an inhibition at 5 µM of 0.7%.
Same read-out and setting: the result for `CCOC(=O)/C(C#N)=C(/NNC(=O)c1cc(OC)c(OC)c(OC)c1)N[C@H](C)c1ccccc1` reads 32.1%.
`CCOC(=O)/C(C#N)=C(/NNC(=O)c1cc(OC)c(OC)c(OC)c1)N[C@@H](C)c1ccccc1`: the inhibition at 5 µM amounted to 3.2%.
In turn, `O=c1[nH]cc(F)c(=O)[nH]1` [FLUOROURACIL] returned an inhibition at 5 µM of 41.1%.

A further test deals with Tobacco mosaic virus. Nature of the test: Antiviral activity against Tobacco mosaic virus (TMV) inoculated in whole leaves of Nicotiana tabacum L. assessed as curative effect measured as local lesion number at 50 mg/l after 3 to 4 days. The class given is functional.
Conditions: not given
The gist of the method:
(§4)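 Same-age N. tabacum L. leaves dipped-inoculated over the whole leaf with TMV at 6 × 10^-3 mg/mL, then washed with water and dried. Compound solution smeared on left half, solvent on right half as control. Local lesions counted 3-4 days after inoculation; three repetitions. Inhibition (%) calculated from control versus treated average lesion numbers.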
`COc1ccc2c3c(c4cc(OC)c(OC)cc4c2c1)C[C@H]1CCCN1C3` [(-)-ANTOFINE]: the inhibition at 50 µg/mL was determined as 29.2%.

For a further test, the system named is Tobacco mosaic virus. Nature of the test: Antiviral activity against Tobacco mosaic virus (TMV) inoculated in whole leaves of Nicotiana tabacum L. assessed as curative effect measured as local lesion number at 500 mg/l after 3 to 4 days. The class given is functional.
Conditions: not given
The gist of the method:
as §4
As for `CCOC(=O)/C(C#N)=C(/Nc1ccc([N+](=O)[O-])cc1)N[C@@H](C)c1ccccc1`, the inhibition at 500 µg/mL was found to be 13.1%.
The same measure, in the same setting: the result for `CCOC(=O)/C(C#N)=C(/NNC(=O)c1cc(OC)c(OC)c(OC)c1)N[C@H](C)c1ccccc1` reads 26.7%; that for `CCOC(=O)/C(C#N)=C(/NNC(=O)c1cc(OC)c(OC)c(OC)c1)N[C@@H](C)c1ccccc1`, 12.1%.
Turning to `CNCC(=O)N[C@@H](CO)C(=O)N[C@H]1[C@H](O)[C@@H](O)[C@H](n2ccc(N)nc2=O)O[C@@H]1C(N)=O` [NINGNANMYCIN], the inhibition at 500 µg/mL was determined as 28.9%.

Another test has as its system Tobacco mosaic virus. Nature of the test: Antiviral activity against Tobacco mosaic virus (TMV) inoculated in left side of Nicotiana tabacum L. leaves assessed as inhibition of local lesion number at 50 mg/l measured after 3 to 4 days. The class given is functional.
Conditions: not given
The gist of the method:
(§5)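 Half-leaf test on Nicotiana tabacum L.: TMV mixed with an equal volume of compound solution for 30 min, then inoculated on the left half-leaf; right half received virus plus solvent as control. Local lesions counted 3-4 days after inoculation; three repetitions. Inhibition (%) = (control lesions − treated lesions)/control lesions.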
Regarding `COc1ccc2c3c(c4cc(OC)c(OC)cc4c2c1)C[C@H]1CCCN1C3` [(-)-ANTOFINE], the inhibition at 50 µg/mL is 14%.

For a further test, the system named is Echinochloa crus-galli. The test is described as follows: Herbicidal activity against Echinochloa crus-galli (barnyard grass) assessed as inhibition effect at 1500 g/ha sprayed soil immediately after seed planting. The class given is functional.
Conditions: not given
Summed up: as §3
On to `CCOC(=O)/C(C#N)=C(/Nc1ccc([N+](=O)[O-])cc1)N[C@@H](C)c1ccccc1`, for which the inhibition at 1500 g/ha stood at 14.3%.
Turning to `CCOC(=O)/C(C#N)=C(/NNC(=O)c1cc(OC)c(OC)c(OC)c1)N[C@H](C)c1ccccc1`, the inhibition at 1500 g/ha is 5.71%.
Still for that read-out and setting: the result for `CCOC(=O)/C(C#N)=C(/NNC(=O)c1cc(OC)c(OC)c(OC)c1)N[C@@H](C)c1ccccc1` reads 7.14%.

The next test concerns Amaranthus retroflexus. The test is described as follows: Herbicidal activity against Amaranthus retroflexus assessed as inhibition effect at 1500 g/ha sprayed soil immediately after seed planting. The class given is functional.
Conditions: not given
The gist of the method: as §3
Turning to `CCOC(=O)/C(C#N)=C(/Nc1ccc([N+](=O)[O-])cc1)N[C@@H](C)c1ccccc1`, the inhibition at 1500 g/ha was determined as 0%.
Regarding `CCOC(=O)/C(C#N)=C(/NNC(=O)c1cc(OC)c(OC)c(OC)c1)N[C@H](C)c1ccccc1`, the inhibition at 1500 g/ha was 26.3%.
On the same count and under the same terms, the result for `CCOC(=O)/C(C#N)=C(/NNC(=O)c1cc(OC)c(OC)c(OC)c1)N[C@@H](C)c1ccccc1` reads 10.5%.

The subject of the next test is Brassica rapa subsp. oleifera. The test is described as follows: Herbicidal activity against Brassica rapa subsp. oleifera assessed as inhibition effect at 1500 g/ha sprayed to the stem and leaves after seed germination. The class given is functional.
Conditions: not given
Summed up: as §1
As for `CCOC(=O)/C(C#N)=C(/Nc1ccc([N+](=O)[O-])cc1)N[C@@H](C)c1ccccc1`, the inhibition at 1500 g/ha amounted to 32.1%.
The same measure, in the same setting: the result for `CCOC(=O)/C(C#N)=C(/NNC(=O)c1cc(OC)c(OC)c(OC)c1)N[C@H](C)c1ccccc1` reads 3.13%; that for `CCOC(=O)/C(C#N)=C(/NNC(=O)c1cc(OC)c(OC)c(OC)c1)N[C@@H](C)c1ccccc1`, 18.8%.

A further test has as its system Tobacco mosaic virus. Nature of the test: Antiviral activity against Tobacco mosaic virus (TMV) inoculated in left side of Nicotiana tabacum L. leaves assessed as inhibition of local lesion number at 500 mg/l measured after 3 to 4 days. The class given is functional.
Conditions: not given
The gist of the method: as §5
For `CCOC(=O)/C(C#N)=C(/Nc1ccc([N+](=O)[O-])cc1)N[C@@H](C)c1ccccc1`, the inhibition at 500 µg/mL stood at 5.3%.
As to `CCOC(=O)/C(C#N)=C(/NNC(=O)c1cc(OC)c(OC)c(OC)c1)N[C@H](C)c1ccccc1`, the inhibition at 500 µg/mL came out at 46.4%.
The same measure, in the same setting: the result for `CCOC(=O)/C(C#N)=C(/NNC(=O)c1cc(OC)c(OC)c(OC)c1)N[C@@H](C)c1ccccc1` reads 7.5%; that for `CNCC(=O)N[C@@H](CO)C(=O)N[C@H]1[C@H](O)[C@@H](O)[C@H](n2ccc(N)nc2=O)O[C@@H]1C(N)=O` [NINGNANMYCIN], 88.9%.

In the next test the test system is Amaranthus retroflexus. Nature of the test: Herbicidal activity against Amaranthus retroflexus assessed as inhibition effect at 1500 g/ha sprayed to the stem and leaves after seed germination. The class given is functional.
Conditions: not given
Summed up: as §1
In the case of `CCOC(=O)/C(C#N)=C(/Nc1ccc([N+](=O)[O-])cc1)N[C@@H](C)c1ccccc1`, the inhibition at 1500 g/ha amounted to 0%.
Still for that read-out and setting: in the case of `CCOC(=O)/C(C#N)=C(/NNC(=O)c1cc(OC)c(OC)c(OC)c1)N[C@H](C)c1ccccc1` it was 0%.
The same measure, in the same setting: in the case of `CCOC(=O)/C(C#N)=C(/NNC(=O)c1cc(OC)c(OC)c(OC)c1)N[C@@H](C)c1ccccc1` it was 0%.

Broadly, the inhibition is the relative decrease from the control value, in per cent.
